Measurements from ChEMBL document CHEMBL1140867, “Photodynamic molecular beacon triggered by fibroblast activation protein on cancer-associated fibroblasts for diagnosis and treatment of epithelial cancers” (J Med Chem, 2009).
Peptide text beside a SMILES is read from it. * marks the point of attachment. Pyropheophorbide(a) = C=Cc1c(C)c2cc3nc(c4c5[nH]c(cc6nc(cc1[nH]2)C(C)=C6CC)c(C)c5C(=O)C4)[C@@H](CCC(=O)*)[C@@H]3C

B1: Prolyl endopeptidase FAP (Mus musculus), P97321 (protein)
chain: MKTWLKTVFGVTTLAALALVVICIVLRPSRVYKPEGNTKRALTLKDILNGTFSYKTYFPNWISEQEYLHQSEDDNIVFYNIETRESYIILSNSTMKSVNATDYGLSPDRQFVYLESDYSKLWRYSYTATYYIYDLQNGEFVRGYELPRPIQYLCWSPVGSKLAYVYQNNIYLKQRPGDPPFQITYTGRENRIFNGIPDWVYEEEMLATKYALWWSPDGKFLAYVEFNDSDIPIIAYSYYGDGQYPRTINIPYPKAGAKNPVVRVFIVDTTYPHHVGPMEVPVPEMIASSDYYFSWLTWVSSERVCLQWLKRVQNVSVLSICDFREDWHAWECPKNQEHVEESRTGWAGGFFVSTPAFSQDATSYYKIFSDKDGYKHIHYIKDTVENAIQITSGKWEAIYIFRVTQDSLFYSSNEFEGYPGRRNIYRISIGNSPPSKKCVTCHLRKERCQYYTASFSYKAKYYALVCYGPGLPISTLHDGRTDQEIQVLEENKELENSLRNIQLPKVEIKKLKDGGLTFWYKMILPPQFDRSKKYPLLIQVYGGPCSQSVKSVFAVNWITYLASKEGIVIALVDGRGTAFQGDKFLHAVYRKLGVYEVEDQLTAVRKFIEMGFIDEERIAIWGWSYGGYVSSLALASGTGLFKCGIAVAPVSSWEYYASIYSERFMGLPTKDDNLEHYKNSTVMARAEYFRNVDYLLIHGTADDNVHFQNSAQIAKALVNAQVDFQAMWYSDQNHGISSGRSQNHLYTHMTHFLKQCFSLSD

Tests used:
HEK293 = test: Photocytotoxicity against mouse FAP expressing HEK293 cells assessed as reduction of cell viability at 4 uM in presence of 2 J cm'-2 radiation by MTT assay; type: functional, Homo sapiens
In short: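 HEK-mFAP and HEK-Vector cells, 2.5×10^4 per well, grown 2 days, then incubated 24 h with compound diluted in FBS-free DMEM (DMSO/Tween 80 formulation) at 8 or 4 µM. Cells rinsed and refed, then irradiated with a 670 nm laser at 130 mW cm⁻², 16 s (2 J cm⁻²) or kept dark. Incubated overnight; MTT 2 h, SDS/HCl solubilization, absorbance read at 570 nm.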

[1] = substrate: C=Cc1c(C)c2cc3nc(c4c5[nH]c(cc6nc(cc1[nH]2)C(C)=C6CC)c(C)c5C(=O)C4)[C@@H](CCC(=O)N[C@H](C(=O)N[C@@H](CO)C(=O)NCC(=O)N1CCC[C@H]1C(=O)N[C@@H](CC(N)=O)C(=O)N[C@@H](CCC(N)=O)C(=O)N[C@@H](CCC(=O)O)C(=O)N[C@@H](CCC(N)=O)C(=O)N[C@@H](CCCCNOC(=O)CCCN(C)c1ccc(/N=N/c2cccc4nc5ccc(N(CC)CC)cc5[n+](-c5ccccc5)c24)cc1)C(N)=O)[C@@H](C)O)[C@@H]3C; test: Activity of mouse FAP assessed as enzyme mediated drug cleavage by measuring increase in fluorescence intensity
In short: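 Purified murine FAP (2 µg) with substrate at 0.1–6 µM in 1 mL 0.12 M NaCl/0.12 M TRIS pH 7.37 (substrate first dissolved in DMSO/Tween 80), 37 °C. Fluorescence followed continuously at ex 650/em 675 nm; excess mFAP (10 µg) added after 1 h. Initial rates (10% depletion), triplicate; Vmax, Km, kcat and kcat/Km from nonlinear Michaelis–Menten fit.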

| Molecule | Activity (HEK293) | Km [1] | Vmax [1] | kcat [1] |
| --- | --- | --- | --- | --- |
| C=Cc1c(C)c2cc3nc(c4c5[nH]c(cc6nc(cc1[nH]2)C(C)=C6CC)c(C)c5C(=O)C4)[C@@H](CCC(=O)N[C@H](C(=O)N[C@@H](CO)C(=O)NCC(=O)N1CCC[C@H]1C(=O)N[C@@H](CC(N)=O)C(=O)N[C@@H](CCC(N)=O)C(=O)N[C@@H](CCC(=O)O)C(=O)N[C@@H](CCC(N)=O)C(=O)N[C@@H](CCCCN)C(N)=O)[C@@H](C)O)[C@@H]3C ({Pyropheophorbide(a)}-TSGPNQEQK-NH2) | 40% | – | – | – |
| B1 | – | 1.02 µM | 36 pmol/min | 0.0292 s⁻¹ |
